# The list is not random: actives were taken first. Their share in the collection is about 2.2%.
# LEDGF integ inh: blocks HIV-1 LEDGF/p75-dependent DNA integration. 370,000 compounds, 0.64% hits. TR-FRET IN-LEDGF/p75 DNA integration, Eu/Cy5. inhibition, % at 3.7 µM;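 active = inhibition above the screen-wide mean plus 3 SD, cut at about 13% in these data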;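 also: signal is the Cy5 over europium emission ratio at 671 and 618 nm; 0% = plate median of compound wells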
# ABHD4 inh: ABHD4 (mouse) inhibition, primary FP screen. Q8VD66. purified mABHD4, FP-Rh probe fluorescence polarization. inhibition, % at 8.92 µM. 370,000 compounds, 0.54% hits. AID 720543;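 active = inhibition exceeding the mean over every tested compound plus 3 SD, cut at about 30% in these data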;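 also: 0% = plate median of compound wells and 100% = S159A mutant with DMSO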
# Target sequence (Q8VD66 whole entry, looked up): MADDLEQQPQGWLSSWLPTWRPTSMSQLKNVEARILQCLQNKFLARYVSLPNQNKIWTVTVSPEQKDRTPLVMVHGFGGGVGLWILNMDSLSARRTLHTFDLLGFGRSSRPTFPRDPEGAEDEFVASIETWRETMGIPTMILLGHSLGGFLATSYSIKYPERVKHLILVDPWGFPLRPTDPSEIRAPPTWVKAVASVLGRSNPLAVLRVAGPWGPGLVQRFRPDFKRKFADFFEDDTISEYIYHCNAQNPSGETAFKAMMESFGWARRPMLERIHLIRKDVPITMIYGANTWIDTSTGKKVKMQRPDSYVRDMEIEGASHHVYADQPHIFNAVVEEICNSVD
#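 Assay system: mABHD4 protein; medium: HEPES pH 7.0, NaCl, Pluronic buffer; dosing: 8.92 µM, single dose; schedule: 45 min + 60 min at 25 °C; signal: FP readout, ex 525 nm / em 598 nm; read-out: normalized percent inhibition of probe labeling; repeats: single replicate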
# TDP2 absorb: blocks human TDP2 phosphodiesterase activity; recombinant TDP2, T5PNP hydrolysis, p-nitrophenol absorbance 415 nm; 370,000 compounds, 0.34% hits; AID 720702; O95551; inhibition, % at 12.8 µM;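 active = inhibition above the mean of all tested compounds plus 3 SD, set per campaign, cut at about 25% in these data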;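 also: 0% = DMSO with enzyme and 100% = buffer with substrate but no TDP2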
#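 System – recombinant human TDP2 · Quantity – TDP2 enzyme at 120 nM final · Doses – single concentration, 12.8 µM nominal, with 1% DMSO · Incubation – 2 h at 37 °C · Measured by – epi absorbance of p-nitrophenol freed from T5PNP by hydrolysis · Read-out – % inhibition relative to enzyme-containing and enzyme-free wells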
# HTRA1 inh: HTRA1 (human) protease inhibition | Q92743 | recombinant HTRA1, FP-rhodamine activity-based probe, fluorescence polarization | inhibition, % at 5.96 µM | 340,000 compounds, 0.5% hits | AID 504803; in the data active = inhibition above about 36%;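 also: 0% = enzyme with DMSO and 100% = wells lacking enzyme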
# TCR-CD3 inh: human TCR-CD3 binding inhibition; TAMRA-labeled TCR probe fluorescence, biochemical; inhibition, % at 9.4 µM; 360,000 compounds, 0.37% hits; AID 651800; in the data active = inhibition above about 19%;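 also: recombinant mutant TCR 2C K166C tagged with TAMRA read by polarization; 0% = receptor in buffer alone and 100% = receptor with positive control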
# SIAE primary: blocks human sialic acid acetylesterase | Q9HAT2 | SIAE FP-Rh probe binding, fluorescence polarization | inhibition, % at 9.66 µM | 370,000 compounds, 0.69% hits | AID 1053197;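 active = inhibition above a cutoff: mean of compounds within the control limits plus 3 SD of those, cut at about 17% in these data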;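 also: 0% = plate median of compound wells and 100% = probe without SIAE protein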
# IN multimer up: activates HIV-1 integrase multimerization in LEDGF counter-screen | shares compounds with LEDGF integ inh | TR-FRET HIV-1 integrase multimerization, biochemical | 2,000 compounds, 17% hits | activation, % at 7.7 µM; in the data active = activation above about 8.9%
# TRFRET interf: counter-screen for LEDGF/p75 integration inhibitors: TR-FRET optical interference. shares compounds with LEDGF integ inh. TR-FRET optical interference counterscreen, HIV-1 IN multimerization. inhibition, % at 7.7 µM. 2,000 tested, under 10 active. AID 1053135;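 active = inhibition above the mean over all tested compounds plus 3 SD, which no compound reached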;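 also: 0% = integrase with antibodies and DMSO and 100% = antibodies without integrase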
# LEDGF integ conf: LEDGF/p75-dependent HIV-1 integration inhibition, confirmation | TR-FRET LEDGF/p75-dependent HIV-1 integration, biochemical | shares compounds with LEDGF integ inh | 2,000 compounds, 36% hits | inhibition, % at 3.7 µM | AID 1053136; in the data active = inhibition above about 14%
# Starred values were filed as active, the others as inactive; / = no result given.
SMILES,LEDGF integ inh,ABHD4 inh,TDP2 absorb,HTRA1 inh,TCR-CD3 inh,SIAE primary,IN multimer up,TRFRET interf,LEDGF integ conf
COc1ccccc1/C=C/C(=O)NNC(=O)c1cc(C)oc1C,-1,2,3,-1,0,-18,/,/,/
S=C(NCc1ccco1)NCc1ccco1,34*,9,6,0,4,8,6,-20,3
Cc1ccc(NC(=O)C(=O)NCC2CCCO2)cc1C (configuration not stated),78*,-7,-2,7,5,-5,0,1,-3
NC(=S)N/N=C/c1ccc(-c2ccccc2)o1,-4,-6,7,1,-6,4,/,/,/
CCCCc1cc(=O)oc2cc(C)c(CN3CCCC3)c(O)c12,17*,7,-12,-12,2,-6,0,2,16*
O=C(O)c1cccc(NS(=O)(=O)c2ccc(-c3ccc(S(=O)(=O)Nc4cccc(C(=O)O)c4)cc3)cc2)c1,7,10,5,-12,8,-8,/,/,/
O=C(/C=C/c1ccc(Cl)c(Cl)c1)NC1=NCCS1,28*,-11,-6,-5,-8,-16,1,-3,6
O=C(NCC1CC1)c1cccc2c1C(=O)c1ccc(N3CCCC3)cc1S2(=O)=O,27*,-15,7,-22,3,-21,0,-2,-8
Cc1noc(C)c1S(=O)(=O)N(C)C[C@H]1OCc2cn(nn2)CCCC(=O)N([C@H](C)CO)C[C@@H]1C,6,-1,-2,2,3,-10,/,/,/
Cc1cc(C)cc(-c2c(C(=O)c3ccccc3)[nH]c(N)c2C(=O)NCCc2c[nH]c3ccccc23)c1,4,29,10,/,/,4,/,/,/
COc1ccc(S(=O)(=O)N(CC(=O)Nc2ccc(S(=O)(=O)N3CCOCC3)cc2)c2ccccc2)cc1,20*,-23,2,-26,2,-18,1,-2,1
COc1ccc(-c2nnc(SCC(=O)N/N=C(\C)c3ccc(-c4ccccc4)cc3)n2-c2ccc(C)cc2)cc1,4,-9,-1,/,/,12,/,/,/
O=C(N/N=C/C1=C(N2CCOCC2)C(=C\c2ccccc2)/CC1)Nc1ccccc1,-2,9,3,-3,-4,4,/,/,/
c1coc(-c2ccnc3nc(-n4cccc4)nn23)c1,17*,-4,-5,-4,11,-2,1,-5,8
CCCCn1c(SCC(=O)c2ccccc2)nc2ccsc2c1=O,2,-5,-4,-8,5,3,/,/,/
CSc1nc2c([nH]1)c(=S)n(C)c(=O)n2C,26*,-3,-3,5,0,0,7,-24,-10
COc1cccc(C=Nc2ccc(N3CCOCC3)cc2)c1O,18*,20,24,17,4,9,2,-8,-3
CN(CCc1ccccc1)C(=O)c1ccc(NC(=O)Cc2cccc(NC(=O)C3CCN(C(=O)C4CCCCC4)CC3)c2)cc1,3,-7,-11,-20,-5,-8,/,/,/
C/C(=N/NC(=O)CSc1nnc(SCc2ccc(C)cc2)s1)c1cccc(O)c1,0,-15,-7,/,/,8,/,/,/
COC(=O)N[C@@H]1C[C@H]2[C@@H]3CC[C@H]4C[C@@H](OC)CC[C@]4(C)[C@H]3CC[C@]12C,0,-7,-10,-22,-4,2,/,/,/
Cc1cc(O)ccc1C1(c2ccc(O)cc2C)OC(=O)c2ccccc21,4,-46,-5,-59,-3,-17,/,/,/
CN(C)Cc1c(C(C)(C)O)[nH]c2cc(C(F)(F)F)ccc12,-4,-6,-3,/,-7,8,/,/,/
COC(=O)N1CCCC1c1cccc2[nH]cc(C)c12 (configuration not stated),1,0,4,/,/,3,/,/,/
O=C1C(=NO)CCc2ccccc21,29*,22,20,26,4,7,3,-11,26*
Nc1[nH]c(C(=O)c2ccccc2)c(-c2cccc3ccccc23)c1C(=O)c1cccs1,0,11,3,/,5,-1,/,/,/
SMILES,LEDGF integ inh,ABHD4 inh,TDP2 absorb,HTRA1 inh,TCR-CD3 inh,SIAE primary,IN multimer up,TRFRET interf,LEDGF integ conf
CCN1C[C@@H]2[C@@H]3C(=O)N(C)C(=O)[C@@H]3[C@](CC)(C(=O)OC)N2C1=NCc1ccccc1,65*,-5,10,1,-8,6,-2,9,2
C=CCNc1cccc2c1S(=O)(=O)N[C@@H](C)CO2,3,1,3,/,-5,-2,/,/,/
CC1=N/C(=C/c2ccco2)C(=O)O1,13*,-6,14,3,5,7,10*,-52,54*
CCOC(=O)c1c(C)[nH]c(C2=NNC(=Nc3ccccc3)SC2)c1C,0,8,13,10,3,15,/,/,/
NC1=[N+](Cc2ccccc2)C(Cc2ccccc2)C2C(=C3CCCCC3n3c(=O)n(-c4ccccc4)c(=O)n32)N1 (configuration not stated),-1,22,7,/,/,-1,/,/,/
N=c1c2c(ccn1CCCc1ccccc1)Oc1ccc3ccccc3c1C2c1ccccc1 (configuration not stated),3,-58,13,/,/,-71,/,/,/
C[C@H]1[C@H](N(Cc2ccccc2)Cc2ccccc2)CC[C@@]23CCCN2C(=O)CCC[C@@H]13,8,-4,-8,/,/,0,/,/,/
Cc1occc1C(=O)N/N=C/c1c(O)ccc2ccccc12,-2,12,9,27,10,2,/,/,/
CCc1ccc(Nc2n[n+](C)c(-c3ccncc3)s2)cc1,42*,4,-2,-17,8,8,0,2,-6
CC1Cn2c(CCc3ccccc3)nnc2S1 (configuration not stated),23*,-3,4,4,0,-2,0,-1,-6
COc1cc(C(=O)NC2CCCCN(Cc3cccc(Cl)c3)C2=O)cc(OC)c1OC (configuration not stated),2,0,10,/,/,-1,/,/,/
CN1CCN(c2ncnc3c2ncn3[C@H]2CN(Cc3ccc(Cl)cc3)C[C@@H](CO)O2)CC1,14*,2,-1,/,6,-5,1,-3,-10
COc1ccc(Nc2nc(-c3cccs3)cs2)cc1,2,9,-3,/,-3,14,/,/,/

# Assay outcomes as filed in PubChem BioAssay.
